# Screening data from PubChem.
# ABCG2 inh = inhibitors of human ABCG2 transporter, ABCB1 counter-screen; inhibition, % at 6.6 µM; AID 1325; 190,000 tested, 0.1% active; IgMXP3 cells, JC-1 efflux, flow cytometry;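 active = inhibition above 80%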;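 note: 0% = DMSO and 100% = nicardipine control wells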
#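 Test system: IgMXP3 (ABCG2) plus far-red-tagged CCRF-Adr (ABCB1) cells / Amount: 3 million cells/mL in well / Reagent: JC-1 transporter substrate / Timing: 10 min compound exposure, 25 °C / Signal: flow cytometry, 530 nm JC-1 signal / Read-out: percent efflux inhibition, scaled nicardipine 100% to DMSO 0% / Benchmarks: nicardipine as high control, DMSO as low control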
# PMI act hi M6P = activators of human phosphomannose isomerase at near-saturating mannose 6-phosphate; 190,000 tested, 0.34% active; coupled PMI enzyme assay, resazurin fluorescence, 20 min; active compounds read high; 1 = untreated enzyme, 0 = substrate-free blank; activation factor at 20 µM; P34949;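 active = activation factor of 2 or more at 20 µM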
#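 Test system: human phosphomannose isomerase with PGI, G6PDH, diaphorase coupling enzymes; amount: 15 ng/mL PMI; incubation: enzyme reaction with compound 20 min at room temperature; technique: resorufin fluorescence (Ex 544/Em 590 nm) from resazurin via diaphorase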
# KCC2 mod = modulators of human KCC2 chloride dependent transport. AID 1456. B-score of Tl+ flux slope (higher = more flux/activation; lower = inhibition) at 10 µM. 190,000 tested, 2.2% active. KCC2 cells, thallium flux FluoZin-2 fluorescence;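 active = thallium flux slope and its plate-corrected score both differing from the plate sample mean at a set confidence after two filtering rounds, in either direction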;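 note: slope of fluorescence scaled to starting intensity during 10 to 20 s after thallium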
# ROMK mod = modulators of human ROMK potassium channel. B-score at 10 µM. 130,000 tested, 2% active. P48048. Tet-inducible ROMK, thallium flux fluorescence; actives lie on both sides;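 active = signal ratio slope over the read window, or its plate-corrected B-score, at least 3 SD from the plate mean, either direction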;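 note: B-score of the F/F0 ratio slope over 7 to 12 s after thallium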
# ABCB1 inh = inhibitors of human ABCB1 transporter, ABCG2 counter-screen; CCRF-Adr cells, JC-1 efflux, flow cytometry; 190,000 tested, 0.067% active; inhibition, % at 6.6 µM; AID 1326; in the data active = inhibition above about 40%;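 note: 0% = vehicle and 100% = reference inhibitor; higher value means more JC-1 retained so stronger ABCB1 efflux block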
# PMI act = phosphomannose isomerase (human) activation. P34949. purified human PMI, coupled resazurin fluorescence, 20 min; active compounds read high; 1 = vehicle control, 0 substrate-free wells. activation factor at 20 µM. 190,000 tested, 0.005% active;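 active = activation factor of 2 or more at 20 µM, relative to plate controls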
# ROMK retest = confirmation of human ROMK potassium channel modulators | shares compounds with ROMK mod | ROMK thallium flux, fluorescence ratio; active compounds read low | normalized thallium flux (F/F0 slope) at 10 µM | 3,000 tested, 54% active | AID 1917;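 active = Flux at 10 µM at least 3 SD below or above vehicle control mean in one or both replicates; inconclusive = no clear call, values can overlap the other calls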
# * marks the source's active call; other numbers are inactive results; u = inconclusive; x = not tested or not shown. Only some compounds are listed: those with a hit (about 3.3% of all), similar ones and a draw of the others.
SMILES,ABCG2 inh,PMI act hi M6P,KCC2 mod,ROMK mod,ABCB1 inh,PMI act,ROMK retest
CCCc1nn(C)c2c1C(c1ccncc1)C(C#N)=C(N)O2 (configuration not stated),2.5,1,x,0.15,0.8,1.1,x
CC(NC(=O)C1CCC(CNS(=O)(=O)c2ccccc2)CC1)c1ccc2c(c1)OCCO2 (configuration not stated),0.7,1,-0.074,0.932,0.1,1,x
COc1ccccc1-n1cnc2cc(NCc3ccco3)ccc21,0.6,0.7,-1.35,7.9*,0.4,0.8,0.0877
COc1ccc2[nH]c(=O)c(CN(C(=O)NC3CCCCC3)C3CCCC3)cc2c1,39.5,0.9,x,-2.84*,7.6,1,0.0724
CC1CCc2sc(C(=O)N/N=C/c3ccc([N+](=O)[O-])cc3)cc2C1 (configuration not stated),3.3,1.1,1.04,x,2.6,0.9,x
CN(C)CCNC(=O)/C(=C/c1ccc(-c2cccc(Cl)c2)o1)NC(=O)c1ccccc1,12.2,1.1,-1.34,-3.65*,0.2,1.1,0.0559*
CN(Cc1cnccn1)Cc1ccccc1OCC(O)CN1CCc2ccccc2C1 (configuration not stated),4.8,0.9,x,-0.062,1.9,0.8,x
CC1CCC(C(C)C)C(OC(=O)Cn2c(-c3ccc(Cl)cc3)[n+](C)c3ccccc32)C1 (configuration not stated),x,x,0.962,-7.95*,x,x,0.0425*
CCOC(=O)c1ccc(NC(=O)N2CCN(Cc3ccccc3)CC2)cc1,5.0,0.9,-5.4,0.288,-0.2,0.9,x
C=CCc1ccccc1OCC(O)CN1CCN(c2ccc(C)cc2)CC1 (configuration not stated),4.1,1,-0.619,-2.59*,1.7,1,0.0557*
NC(=O)C1CCN(C2=C(Cl)C(=O)c3ccccc3C2=O)CC1,4.4,1.1,-2.39,x,0.6,1.2,0.0534*
COc1ccc(C(=O)/C=C/c2ccccc2)c(O)c1,6.2,0.9,1.13,0.369,0.1,0.9,x
O=C1c2ccccc2C(=O)N1CCCCN(C(=O)c1ccco1)c1ccc(Cl)cc1,50.3,0.9,x,-3.4*,11.7,0.9,0.0492*
Cc1ccnc(NS(=O)(=O)c2ccc(NC(=O)CN3C(=O)CCC3=O)cc2)n1,-1.9,1.1,0.402,2.57*,-0.3,1.1,0.0819
COCCNc1ccc([N+](=O)[O-])cc1C(=O)Nc1cccc(C)n1,12.0,0.9,-2.73,-5.06*,0.4,1,0.0286*
COC(=O)N/N=C/c1ccc(OC(=O)c2ccco2)c(OC)c1,x,x,0.0143,4.62*,x,x,0.0735
Cc1ccc2c(Cl)cc(Cl)c(OCC(=O)Nc3cc(S(=O)(=O)N(C)C)ccc3C)c2n1,26.6,0.9,-0.981,x,6.2,0.8,x
CC(=O)Nc1ccc(NC(=O)CSc2nc(C)nc3sc(C)c(C)c23)cc1,13.8,1.1,0.273,-0.125,-0.3,1,x
Cc1ccc(-n2nnnc2Sc2ccc(S(=O)(=O)NCCN(C)C)cc2[N+](=O)[O-])cc1,8.7,0.9,-0.0368,-3.54*,1.6,1,0.0573*
Cn1c(N)c(C(=O)c2ccc(C#N)cc2)c(=O)n(C)c1=O,5.4,1,0.0368,x,0.4,0.9,x
CCc1ccc(S(=O)(=O)NCCc2csc(-c3ccccc3)n2)s1,0.9,0.8,-1.81,-3.4*,0.4,0.8,0.0715
CC(C)(C)c1cc(CCC(=O)NNC(=O)c2ccco2)cc(C(C)(C)C)c1O,1.6,1.1,0.0472,0.717,0.5,1,x
Cc1cc(N2CCN(c3nc4ccccc4s3)CC2)n2ncnc2n1,4.6,0.9,-1.65,x,1.4,1,0.0642*
CCN(CC)S(=O)(=O)c1ccc(OC)c(NC(=O)c2cc(=O)[nH]c3ccccc23)c1,3.5,1,0.931,0.35,0.4,1.1,x
O=C(CCNS(=O)(=O)c1ccc(Br)s1)NC1CCCC1,2.5,1.1,-0.139,x,0.0,1.1,x
CCOC(=O)C(C)Oc1cccc2c(=O)n(CC(=O)NCc3ccco3)ccc12 (configuration not stated),0.2,1.1,0.014,x,0.1,1.1,0.0862
CC(=O)Nc1ccc(NC(=O)Cn2cnc3c(cnn3C(C)(C)C)c2=O)cc1,1.7,0.9,-0.104,0.00169,0.4,0.9,x
COc1ccc(CCNC(=O)c2c(-c3ccccc3Cl)noc2C)cc1,2.0,1.1,-1.03,-0.527,0.6,1.1,x
CCOc1ccc(/C=C2\SC(=S)N(C)C2=O)cc1OC,x,x,0.22,x,x,x,x
CC(C)c1cccc(C(C)C)c1NC(=O)COC(=O)C1=COCCO1,2.9,1.1,-0.466,0.145,0.3,1.1,x
